The source of these data is ChEMBL document CHEMBL3272249, “Esters of N-tert-butylarterenol. Long-acting new bronchodilators with reduced cardiac effects” (J Med Chem, 1976).

Data set [1] relates to Canis familiaris. In words: Bronchodilator activity in dog assessed as degree of inhibition of carbachol or histamine-induced bronchoconstriction at 200 to 400 mg/kg, id relative to control. The format is functional, Canis lupus familiaris. The note with it: dose mg/kg 200-400; route intraduodenal. Put shortly: (§1)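 Anesthetized dogs, trachea cannulated with a nonbreathing valve. Bronchoconstriction induced by iv carbachol (2–4 μg/kg) or histamine diphosphate (20–50 μg/kg) in separate animals, and airway pressure recorded by transducer. Drug stocks were made fresh in distilled water, diluted in saline and kept on ice. Read-out was percent inhibition of control constriction, averaged over at least three dogs per dose at the higher dose. Carbachol and histamine data were combined.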

The test system of data set [2] is Canis familiaris. The experiment in a line: Bronchodilator activity in dog assessed as degree of inhibition of carbachol or histamine-induced bronchoconstriction at 4 to 8 mg/kg, iv relative to control. The format is functional, Canis lupus familiaris. The following applies: dose mg/kg 4-8. The gist of the method:
as §1

The test system of data set [3] is Canis familiaris. The experiment in a line: Cardiotoxicity in spontaneously respiring dog assessed as time of increase in heart rate at 4 to 8 mg/kg, iv relative to control. The format is toxicity, organism-based, Canis lupus familiaris. Further details: dose 4-8 mg/kg, route intravenous. The note with it: in vivo. Put shortly: (§2)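 Anesthetized, spontaneously respiring dogs. Heart rate was taken from a lead II EKG, and blood pressure from the right femoral artery by transducer. The increase in heart rate (beats/min) was scored on a graded scale with more than 4 dogs per dose, and its duration was recorded. Drugs were dissolved fresh in distilled water, diluted in physiological saline and kept on ice.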

In data set [4] the test system is Canis familiaris. The experiment in a line: Bronchodilator activity in dog assessed as degree of inhibition of carbachol or histamine-induced bronchoconstriction at 380 mg/kg, it relative to control. The format is functional. The following applies: Canis lupus familiaris, route endotracheal. Put shortly: as §1
Data set [5] concerns Canis familiaris. In words: Bronchodilator activity in dog assessed as time of inhibition of carbachol or histamine-induced bronchoconstriction at 200 to 400 mg/kg, id relative to control. The format is functional, Canis lupus familiaris. The note with it: dose mg/kg 200-400; route intraduodenal. Put shortly:
(§3)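 Dog airway model: anesthetized, cannulated via a nonbreathing valve, with airway pressure changes recorded after iv carbachol (2–4 μg/kg) or histamine diphosphate (20–50 μg/kg) challenge, each agonist in different animals. Compounds were given iv, intraduodenally or intratracheally from fresh aqueous stocks diluted in saline. Duration (h) of inhibition of induced bronchoconstriction was followed, and the two agonist datasets were pooled.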

Data set [6] has as its system Canis familiaris. The experiment in a line: Bronchodilator activity in dog assessed as time of inhibition of carbachol or histamine-induced bronchoconstriction at 4 to 8 mg/kg, iv relative to control. The format is functional, Canis lupus familiaris. The following applies: dose mg/kg 4-8. Put shortly: as §3
For data set [7], the system named is Canis familiaris. The experiment in a line: Bronchodilator activity in dog assessed as time of inhibition of carbachol or histamine-induced bronchoconstriction at 380 mg/kg, it relative to control. The format is functional, Canis lupus familiaris. The following applies: route endotracheal. Put shortly:
as §3

Data set [8] has as its system Canis familiaris. The experiment in a line: Cardiotoxicity in spontaneously respiring dog assessed as degree of increase in heart rate at 4 to 8 mg/kg, iv relative to control. The format is toxicity, organism-based, Canis lupus familiaris. Further details: dose 4-8 mg/kg, route intravenous. The note with it: in vivo. Put shortly: as §2
Data set [9] relates to Canis familiaris. The experiment in a line: Bronchodilator activity in dog assessed as degree of inhibition of carbachol or histamine-induced bronchoconstriction at 5 mg/kg, iv relative to control. The format is functional. The note with it: Canis lupus familiaris. The gist of the method:
as §1

Data set [10] has as its system Canis familiaris. The experiment in a line: Bronchodilator activity in dog assessed as time of inhibition of carbachol or histamine-induced bronchoconstriction at 5 mg/kg, iv relative to control. The format is functional, Canis lupus familiaris. The gist of the method:
(§4)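 Anesthetized dogs with an airway cannula and a nonbreathing valve. Bronchoconstriction was induced by iv carbachol (2–4 μg/kg) or histamine diphosphate (20–50 μg/kg) and read as change in airway pressure by transducer. Each compound was tested against both agonists in different dogs, and the results were combined and averaged. Effect is % inhibition of control constriction, with at least three dogs per dose. Drugs were dissolved fresh in distilled water, diluted in saline and kept on ice.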

The test system of data set [11] is Canis familiaris. The experiment in a line: Bronchodilator activity in dog assessed as degree of inhibition of carbachol or histamine-induced bronchoconstriction at 5 to 10 mg/kg, iv relative to control. The note with it: dose mg/kg 5-10. The format is functional, Canis lupus familiaris. Put shortly:
as §1

Data set [12] concerns Canis familiaris. The experiment in a line: Bronchodilator activity in dog assessed as time of inhibition of carbachol or histamine-induced bronchoconstriction at 5 to 10 mg/kg, iv relative to control. The format is functional, Canis lupus familiaris. The following applies: dose mg/kg 5-10. Put shortly: as §4
In data set [13] the test system is Canis familiaris. The experiment in a line: Bronchodilator activity in dog assessed as time of inhibition of carbachol or histamine-induced bronchoconstriction at 300 to 1200 mg/kg, it relative to control. The format is functional, Canis lupus familiaris. The note with it: dose mg/kg 300-1200; route endotracheal. Put shortly: as §3
Data set [14] has as its system Canis familiaris. In words: Bronchodilator activity in dog assessed as degree of inhibition of carbachol or histamine-induced bronchoconstriction at 300 to 1200 mg/kg, it relative to control. The format is functional, Canis lupus familiaris. The following applies: dose mg/kg 300-1200; route endotracheal. The gist of the method:
as §1

In data set [15] the test system is Canis familiaris. In words: Cardiotoxicity in spontaneously respiring dog assessed as degree of increase in heart rate at 100 to 200 mg/kg, iv relative to control. The format is toxicity, organism-based, Canis lupus familiaris. The note with it: in vivo. Details: dose 100-200 mg/kg, route intravenous. The gist of the method:
as §2

In data set [16] the test system is Canis familiaris. The experiment in a line: Bronchodilator activity in dog assessed as time of inhibition of carbachol or histamine-induced bronchoconstriction at 100 to 200 mg/kg, iv relative to control. The format is functional, Canis lupus familiaris. The note with it: dose mg/kg 100-200. The gist of the method:
as §3

For data set [17], the system named is Canis familiaris. The experiment in a line: Bronchodilator activity in dog assessed as degree of inhibition of carbachol or histamine-induced bronchoconstriction at 100 to 200 mg/kg, iv relative to control. The format is functional, Canis lupus familiaris. The following applies: dose mg/kg 100-200. Put shortly:
as §1

Data set [18] relates to Canis familiaris. In words: Bronchodilator activity in dog assessed as degree of inhibition of carbachol or histamine-induced bronchoconstriction at 25 to 100 mg/kg, iv relative to control. The format is functional, Canis lupus familiaris. The following applies: dose mg/kg 25-100. Put shortly: as §1
Data set [19] deals with Canis familiaris. In words: Bronchodilator activity in dog assessed as time of inhibition of carbachol or histamine-induced bronchoconstriction at 25 to 100 mg/kg, iv relative to control. The following applies: dose mg/kg 25-100. The format is functional, Canis lupus familiaris. The gist of the method: as §3
Data set [20] has as its system Canis familiaris. In words: Bronchodilator activity in dog assessed as degree of inhibition of carbachol or histamine-induced bronchoconstriction at 520 to 1040 mg/kg, it relative to control. The format is functional, Canis lupus familiaris. The note with it: dose mg/kg 520-1040; route endotracheal. The gist of the method:
as §1

The test system of data set [21] is Canis familiaris. The experiment in a line: Bronchodilator activity in dog assessed as time of inhibition of carbachol or histamine-induced bronchoconstriction at 520 to 1040 mg/kg, it relative to control. The format is functional, Canis lupus familiaris. The note with it: dose mg/kg 520-1040; route endotracheal. Put shortly: as §4
Data set [22] relates to Canis familiaris. In words: Bronchodilator activity in dog assessed as degree of inhibition of carbachol or histamine-induced bronchoconstriction at 25 to 50 mg/kg, iv relative to control. The format is functional, Canis lupus familiaris. The note with it: dose mg/kg 25-50. The gist of the method:
as §1

Data set [23] deals with Canis familiaris. In words: Bronchodilator activity in dog assessed as time of inhibition of carbachol or histamine-induced bronchoconstriction at 25 to 50 mg/kg, iv relative to control. The format is functional, Canis lupus familiaris. The following applies: dose mg/kg 25-50. The gist of the method: as §3

For the molecule `CCCC(=O)Oc1ccc([C@@H](O)CNC(C)(C)C)cc1OC(=O)CCC.Cl`, the “inhibition (INH)” value in the data set with Canis familiaris [1] and with Canis familiaris [2] was over 70% throughout. For the same molecule, the Time was under 1 h in the data set with Canis familiaris [3], over 3 h in the data set with Canis familiaris [5], under 2 h in the data set with Canis familiaris [6] and under 2 h with Canis familiaris [7]. In addition, the inhibition in vivo at 380 mg/kg with Canis familiaris [4] was over 70%. Besides, the Activity in the data set on Canis familiaris [8] was 20 beats/min.
With `CC(C)C(=O)Oc1ccc([C@@H](O)CNC(C)(C)C)cc1OC(=O)C(C)C.Cl`, in the data set on Canis familiaris [9], the inhibition in vivo at 5 mg/kg was found to be 20%. Also, the Time in the data set with Canis familiaris [10] is under 0.5 h.
Take `CCC(C)C(=O)Oc1ccc([C@@H](O)CNC(C)(C)C)cc1OC(=O)C(C)CC.Cl` (stereo not given in full): the “inhibition (INH)” value in the data set on Canis familiaris [11] turned out to be 45%. Further, the Time in the data set with Canis familiaris [12] is under 1 h.
Consider `CCCC(C)(C)C(=O)Oc1ccc([C@@H](O)CNC(C)(C)C)cc1OC(=O)C(C)(C)CCC.CS(=O)(=O)O`, for which, in the data set with Canis familiaris [11], the “inhibition (INH)” value worked out at 45%. Moreover, in the data set with Canis familiaris [12], the Time is under 1 h.
In the case of `CS(=O)(=O)O.Cc1ccccc1C(=O)Oc1ccc([C@@H](O)CNC(C)(C)C)cc1OC(=O)c1ccccc1C`, the Time in the data set with Canis familiaris [13] was under 3 h; in the data set with Canis familiaris [16], under 4 h. For the same molecule, the “inhibition (INH)” value with Canis familiaris [14] and in the data set on Canis familiaris [17] was 20% throughout. For the same molecule, the Activity in the data set with Canis familiaris [15] is listed as 20%.
For `COc1ccc(CC(=O)Oc2ccc([C@@H](O)CNC(C)(C)C)cc2OC(=O)Cc2ccc(OC)cc2)cc1.Cl`, in the data set on Canis familiaris [18], the “inhibition (INH)” value is on record as over 70%. Further, in the data set with Canis familiaris [19], the Time was 2 h.
Take `CS(=O)(=O)O.Cc1ccc(C(=O)Oc2ccc([C@@H](O)CNC(C)(C)C)cc2OC(=O)c2ccccc2)cc1`: the “inhibition (INH)” value is given as 45% in the data set with Canis familiaris [20] and over 70% in the data set on Canis familiaris [22]. In addition, the Time with Canis familiaris [21] and in the data set on Canis familiaris [23] was 2 h throughout.

One may read the inhibition in vivo as the percentage by which the read-out fell short of the control.
